Test results published in ChEMBL document CHEMBL5724801, “EUbOPEN Chemogenomics Library - Multiplex” (2024).
Where “and” joins values, the source holds several entries; their conditions need not be identical. Equal entries are not always repeated.

Test system: U2OS
Assay: Multiplex assay against U2OS
Assay type: toxicity, cell-based
Conditions: human
In short: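 Cells stained live at seeding with Hoechst33342, BioTracker Green Microtubule Cytoskeleton Dye, MitoTracker Red and Annexin V Alexa Fluor 680 were imaged on a CQ1 microscope at 37°C and 5% CO2 after compound addition. Their classification by CellPathfinder machine-learning gating ran from Hoechst high-intensity objects versus normal cells, to healthy, pyknosed or fragmented nuclei among normal cells, to mitotic or apoptotic among pyknosed cells. Tubulin, mitochondrial-mass and membrane-permeability phenotypes are per cents of healthy-nucleus cells.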

[1] = 12 h, 1 µM, compound concentration 1 uM
[2] = 12 h, 10 µM, compound concentration 10 uM
[3] = 24 h, 1 µM, compound concentration 1 uM
[4] = 24 h, 10 µM, compound concentration 10 uM
[5] = 48 h, 1 µM, compound concentration 1 uM
[6] = 48 h, 10 µM, compound concentration 10 uM

Question: Which “Population Apoptotic (%)” value [1] does the source give for Cc1cc(C(C#N)c2ccc(Cl)cc2)c(Cl)cc1NC(=O)c1cc(I)cc(I)c1O (centres undefined) [CLOSANTEL] here?
Answer: 40% and 50%

Question: And the “Population Fragmented Nuclei (%)” value [1]?
Answer: 1.13% and 2.08%

Question: What about the “Population Healthy Nuclei (%)” value [1] of the same compound?
Answer: 90.4% and 86.81%

Question: What about the “Population Hoechst High Intensity Objects (%)” value [1] of the same compound?
Answer: 0.19% and 0%

Question: What about the “Population Membrane Permeable-Phenotype (%)” value [1] of the same compound?
Answer: 0.62% and 4.8%

Question: What about the “Population Mitochondria Different-Phenotype (%)” value [1] of the same compound?
Answer: 0.42% and 3.2%

Question: And the “Population Mitotic Cells (%)” value [1]?
Answer: 60% and 50%

Question: And the “Population Normal (%)” value [1]?
Answer: 99.81% and 100%

Question: And the “Population Pyknosed Nuclei (%)” value [1]?
Answer: 8.47% and 11.11%

Question: What about the “Population Tubulin-Different-Phenotype (%)” value [1] of the same compound?
Answer: 1.46% and 0.8%

Question: What about the “Population Apoptotic (%)” value [2] of the same compound?
Answer: 37.5% and 50%

Question: What about the “Population Fragmented Nuclei (%)” value [2] of the same compound?
Answer: 1.14% and 4.88%

Question: What about the “Population Healthy Nuclei (%)” value [2] of the same compound?
Answer: 93.39% and 81.71%

Question: What about the “Population Hoechst High Intensity Objects (%)” value [2] of the same compound?
Answer: 0%

Question: What about the “Population Membrane Permeable-Phenotype (%)” value [2] of the same compound?
Answer: 0.98% and 2.99%

Question: What about the “Population Mitochondria Different-Phenotype (%)” value [2] of the same compound?
Answer: 0.49% and 8.96%

Question: What about the “Population Mitotic Cells (%)” value [2] of the same compound?
Answer: 62.5% and 50%

Question: And the “Population Normal (%)” value [2]?
Answer: 100%

Question: What about the “Population Pyknosed Nuclei (%)” value [2] of the same compound?
Answer: 5.47% and 13.41%

Question: And the “Population Tubulin-Different-Phenotype (%)” value [2]?
Answer: 0.73% and 2.24%

Question: What about the “Total Cell Count” value [2] of the same compound?
Answer: 439 and 164

Question: What about the “Population Apoptotic (%)” value [3] of the same compound?
Answer: 40% and 43.75%

Question: And the “Population Fragmented Nuclei (%)” value [3]?
Answer: 1.65% and 4.19%

Question: What about the “Population Healthy Nuclei (%)” value [3] of the same compound?
Answer: 90.1% and 86.23%

Question: And the “Population Hoechst High Intensity Objects (%)” value [3]?
Answer: 0%

Question: What about the “Population Membrane Permeable-Phenotype (%)” value [3] of the same compound?
Answer: 0.61% and 5.56%

Question: And the “Population Mitochondria Different-Phenotype (%)” value [3]?
Answer: 0.46% and 6.25%

Question: And the “Population Mitotic Cells (%)” value [3]?
Answer: 60% and 56.25%

Question: What about the “Population Normal (%)” value [3] of the same compound?
Answer: 100%

Question: What about the “Population Pyknosed Nuclei (%)” value [3] of the same compound?
Answer: 8.25% and 9.58%

Question: What about the “Population Tubulin-Different-Phenotype (%)” value [3] of the same compound?
Answer: 0.46% and 1.39%

Question: What about the “Population Apoptotic (%)” value [4] of the same compound?
Answer: 33.33% and 40%

Question: And the “Population Fragmented Nuclei (%)” value [4]?
Answer: 1.76% and 4.91%

Question: And the “Population Healthy Nuclei (%)” value [4]?
Answer: 88.75% and 83.93%

Question: What about the “Population Hoechst High Intensity Objects (%)” value [4] of the same compound?
Answer: 0%

Question: And the “Population Membrane Permeable-Phenotype (%)” value [4]?
Answer: 0% and 2.66%

Question: What about the “Population Mitochondria Different-Phenotype (%)” value [4] of the same compound?
Answer: 0% and 4.26%

Question: And the “Population Mitotic Cells (%)” value [4]?
Answer: 66.67% and 60%

Question: What about the “Population Normal (%)” value [4] of the same compound?
Answer: 100%

Question: And the “Population Pyknosed Nuclei (%)” value [4]?
Answer: 9.49% and 11.16%

Question: What about the “Population Tubulin-Different-Phenotype (%)” value [4] of the same compound?
Answer: 0.4% and 1.06%

Question: What about the “Total Cell Count” value [4] of the same compound?
Answer: 569 and 224

Question: What about the “Population Apoptotic (%)” value [5] of the same compound?
Answer: 45.67% and 45.95%

Question: What about the “Population Fragmented Nuclei (%)” value [5] of the same compound?
Answer: 3.15% and 4.35%

Question: What about the “Population Healthy Nuclei (%)” value [5] of the same compound?
Answer: 87.31% and 83.28%

Question: And the “Population Hoechst High Intensity Objects (%)” value [5]?
Answer: 0%

Question: And the “Population Membrane Permeable-Phenotype (%)” value [5]?
Answer: 0.6% and 2.01%

Question: What about the “Population Mitochondria Different-Phenotype (%)” value [5] of the same compound?
Answer: 0% and 6.02%

Question: What about the “Population Mitotic Cells (%)” value [5] of the same compound?
Answer: 54.33% and 54.05%

Question: And the “Population Normal (%)” value [5]?
Answer: 100%

Question: And the “Population Pyknosed Nuclei (%)” value [5]?
Answer: 9.53% and 12.37%

Question: What about the “Population Tubulin-Different-Phenotype (%)” value [5] of the same compound?
Answer: 0.77% and 0%

Question: And the “Population Apoptotic (%)” value [6]?
Answer: 36.05% and 34.09%

Question: What about the “Population Fragmented Nuclei (%)” value [6] of the same compound?
Answer: 2.74% and 3.02%

Question: And the “Population Healthy Nuclei (%)” value [6]?
Answer: 89.14% and 85.93%

Question: And the “Population Hoechst High Intensity Objects (%)” value [6]?
Answer: 0.09% and 0%

Question: What about the “Population Membrane Permeable-Phenotype (%)” value [6] of the same compound?
Answer: 0.42% and 1.17%

Question: And the “Population Mitochondria Different-Phenotype (%)” value [6]?
Answer: 0.11% and 4.97%

Question: What about the “Population Mitotic Cells (%)” value [6] of the same compound?
Answer: 63.95% and 65.91%

Question: What about the “Population Normal (%)” value [6] of the same compound?
Answer: 99.91% and 100%

Question: And the “Population Pyknosed Nuclei (%)” value [6]?
Answer: 8.12% and 11.06%

Question: What about the “Population Tubulin-Different-Phenotype (%)” value [6] of the same compound?
Answer: 0.32% and 0.88%

Question: And the “Total Cell Count” value [6]?
Answer: 1060 and 398

Question: How did the “Population Apoptotic (%)” value [1] turn out when Cl.N=C(N)NC(=O)Cc1c(Cl)cccc1Cl [GUANFACINE HYDROCHLORIDE] was run?
Answer: 80% and 100%

Question: And the “Population Fragmented Nuclei (%)” value [1]?
Answer: 28% and 20%

Question: And the “Population Healthy Nuclei (%)” value [1]?
Answer: 55% and 72%

Question: What about the “Population Hoechst High Intensity Objects (%)” value [1] of the same compound?
Answer: 4% and 2%

Question: What about the “Population Membrane Permeable-Phenotype (%)” value [1] of the same compound?
Answer: 5% and 8%

Question: What about the “Population Mitochondria Different-Phenotype (%)” value [1] of the same compound?
Answer: 1% and 2%

Question: And the “Population Mitotic Cells (%)” value [1]?
Answer: 19% and 0%

Question: And the “Population Normal (%)” value [1]?
Answer: 95% and 97%

Question: What about the “Population Pyknosed Nuclei (%)” value [1] of the same compound?
Answer: 16% and 7%

Question: What about the “Population Tubulin-Different-Phenotype (%)” value [1] of the same compound?
Answer: 2% and 6%

Question: And the “Total Cell Count” value [1]?
Answer: 165 and 129

Question: And the “Population Apoptotic (%)” value [2]?
Answer: 87% and 77%

Question: And the “Population Fragmented Nuclei (%)” value [2]?
Answer: 27% and 18%

Question: What about the “Population Healthy Nuclei (%)” value [2] of the same compound?
Answer: 61% and 74%

Question: What about the “Population Hoechst High Intensity Objects (%)” value [2] of the same compound?
Answer: 1%

Question: What about the “Population Membrane Permeable-Phenotype (%)” value [2] of the same compound?
Answer: 10% and 12%

Question: What about the “Population Mitochondria Different-Phenotype (%)” value [2] of the same compound?
Answer: 3% and 7%

Question: What about the “Population Mitotic Cells (%)” value [2] of the same compound?
Answer: 12% and 22%

Question: And the “Population Normal (%)” value [2]?
Answer: 98%

Question: And the “Population Pyknosed Nuclei (%)” value [2]?
Answer: 11% and 7%

Question: What about the “Population Tubulin-Different-Phenotype (%)” value [2] of the same compound?
Answer: 7% and 10%

Question: And the “Total Cell Count” value [2]?
Answer: 280 and 130

Question: What about the “Population Apoptotic (%)” value [3] of the same compound?
Answer: 75% and 83%

Question: What about the “Population Fragmented Nuclei (%)” value [3] of the same compound?
Answer: 32% and 18%

Question: What about the “Population Healthy Nuclei (%)” value [3] of the same compound?
Answer: 56% and 74%

Question: What about the “Population Hoechst High Intensity Objects (%)” value [3] of the same compound?
Answer: 3% and 0%

Question: What about the “Population Membrane Permeable-Phenotype (%)” value [3] of the same compound?
Answer: 5% and 8%

Question: What about the “Population Mitochondria Different-Phenotype (%)” value [3] of the same compound?
Answer: 3% and 4%

Question: What about the “Population Mitotic Cells (%)” value [3] of the same compound?
Answer: 25% and 16%

Question: What about the “Population Normal (%)” value [3] of the same compound?
Answer: 96% and 99%

Question: And the “Population Pyknosed Nuclei (%)” value [3]?
Answer: 10% and 7%

Question: What about the “Population Tubulin-Different-Phenotype (%)” value [3] of the same compound?
Answer: 2% and 5%

Question: And the “Total Cell Count” value [3]?
Answer: 194 and 160

Question: What about the “Population Apoptotic (%)” value [4] of the same compound?
Answer: 84% and 83%

Question: What about the “Population Fragmented Nuclei (%)” value [4] of the same compound?
Answer: 25% and 15%

Question: And the “Population Healthy Nuclei (%)” value [4]?
Answer: 64% and 76%

Question: And the “Population Hoechst High Intensity Objects (%)” value [4]?
Answer: 0% and 2%

Question: What about the “Population Membrane Permeable-Phenotype (%)” value [4] of the same compound?
Answer: 9% and 10%

Question: And the “Population Mitochondria Different-Phenotype (%)” value [4]?
Answer: 2% and 4%

Question: What about the “Population Mitotic Cells (%)” value [4] of the same compound?
Answer: 15% and 16%

Question: What about the “Population Normal (%)” value [4] of the same compound?
Answer: 99% and 97%

Question: What about the “Population Pyknosed Nuclei (%)” value [4] of the same compound?
Answer: 9% and 7%

Question: What about the “Population Tubulin-Different-Phenotype (%)” value [4] of the same compound?
Answer: 4% and 5%

Question: And the “Total Cell Count” value [4]?
Answer: 326 and 160

Question: What about the “Population Apoptotic (%)” value [5] of the same compound?
Answer: 89% and 90%

Question: What about the “Population Fragmented Nuclei (%)” value [5] of the same compound?
Answer: 28% and 16%

Question: And the “Population Healthy Nuclei (%)” value [5]?
Answer: 60% and 73%

Question: What about the “Population Hoechst High Intensity Objects (%)” value [5] of the same compound?
Answer: 2% and 3%

Question: What about the “Population Membrane Permeable-Phenotype (%)” value [5] of the same compound?
Answer: 4% and 8%

Question: What about the “Population Mitochondria Different-Phenotype (%)” value [5] of the same compound?
Answer: 3% and 4%

Question: What about the “Population Mitotic Cells (%)” value [5] of the same compound?
Answer: 10% and 9%

Question: And the “Population Normal (%)” value [5]?
Answer: 97% and 96%

Question: And the “Population Pyknosed Nuclei (%)” value [5]?
Answer: 10%

Question: What about the “Population Tubulin-Different-Phenotype (%)” value [5] of the same compound?
Answer: 3% and 6%

Question: And the “Total Cell Count” value [5]?
Answer: 262 and 217

Question: And the “Population Apoptotic (%)” value [6]?
Answer: 90% and 95%

Question: What about the “Population Fragmented Nuclei (%)” value [6] of the same compound?
Answer: 21% and 14%

Question: And the “Population Healthy Nuclei (%)” value [6]?
Answer: 68% and 74%

Question: And the “Population Hoechst High Intensity Objects (%)” value [6]?
Answer: 2% and 1%

Question: What about the “Population Membrane Permeable-Phenotype (%)” value [6] of the same compound?
Answer: 8% and 10%

Question: What about the “Population Mitochondria Different-Phenotype (%)” value [6] of the same compound?
Answer: 3% and 1%

Question: And the “Population Mitotic Cells (%)” value [6]?
Answer: 9% and 4%

Question: What about the “Population Normal (%)” value [6] of the same compound?
Answer: 97% and 98%

Question: What about the “Population Pyknosed Nuclei (%)” value [6] of the same compound?
Answer: 10% and 11%

Question: And the “Population Tubulin-Different-Phenotype (%)” value [6]?
Answer: 4% and 3%

Question: And the “Total Cell Count” value [6]?
Answer: 440 and 213
